Assay results from ChEMBL document CHEMBL3616442, “Unconventional Knoevenagel-type indoles: Synthesis and cell-based studies for the identification of pro-apoptotic agents” (Eur J Med Chem, 2015).

Columns and labels:
IGROV-1 = test: Growth inhibition of human IGROV1 cells after 48 hrs by sulforhodamine B assay; assay type: functional; details: IGROV-1, 48 h
How it was run: (§1)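 NCI 60-cell-line screen. Compounds tested at five 10-fold dilutions from 10^-4 to 10^-8 M. Cells exposed for the last 48 h of a 72 h incubation, growth estimated by sulforhodamine B protein assay. GI50 is the concentration giving 50% growth inhibition. Values beyond the tested range are expressed as greater or lesser than the extreme concentration.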

SR = test: Growth inhibition of human SR cells after 48 hrs by sulforhodamine B assay; assay type: functional
SK-OV-3 = test: Growth inhibition of human SKOV3 cells after 48 hrs by sulforhodamine B assay; assay type: functional; details: SK-OV-3, 48 h
CAKI-1 = test: Growth inhibition of human CAKI-1 cells after 48 hrs by sulforhodamine B assay; assay type: functional; details: CAKI-1, 48 h; how it was run: as §1
A549 = test: Growth inhibition of human A549 cells after 48 hrs by sulforhodamine B assay; assay type: functional; details: A549, 48 h; how it was run: as §1
[1] = Growth inhibition of human RXF393 cells after 48 hrs by sulforhodamine B assay; assay type: functional; details: RXF 393, 48 h
[2] = Growth inhibition of human SF539 cells after 48 hrs by sulforhodamine B assay; assay type: functional; details: SF-539, 48 h
DU-145 = test: Growth inhibition of human DU145 cells after 48 hrs by sulforhodamine B assay; assay type: functional; details: DU-145, 48 h; how it was run: as §1
SF-268 = test: Growth inhibition of human SF268 cells after 48 hrs by sulforhodamine B assay; assay type: functional; details: SF-268, 48 h
NCI-H322M = test: Growth inhibition of human NCI-H322M cells after 48 hrs by sulforhodamine B assay; assay type: functional; how it was run: as §1
[3] = Growth inhibition of human NCI-ADR-RES cells after 48 hrs by sulforhodamine B assay; assay type: functional; how it was run: as §1
[4] = Growth inhibition of human MOLT4 cells after 48 hrs by sulforhodamine B assay; assay type: functional; details: MOLT-4, 48 h; how it was run: as §1
HOP-62 = test: Growth inhibition of human HOP62 cells after 48 hrs by sulforhodamine B assay; assay type: functional; details: HOP-62, 48 h; how it was run: as §1
[5] = Growth inhibition of human SF295 cells after 48 hrs by sulforhodamine B assay; assay type: functional; details: SF-295, 48 h
A498 = test: Growth inhibition of human A498 cells after 48 hrs by sulforhodamine B assay; assay type: functional; details: A498, 48 h; how it was run: as §1
HCT-116 = test: Growth inhibition of human HCT116 cells after 48 hrs by sulforhodamine B assay; assay type: functional; details: HCT-116, 48 h; how it was run: as §1
SK-MEL-28 = test: Growth inhibition of human SK-MEL-28 cells after 48 hrs by sulforhodamine B assay; assay type: functional; details: SK-MEL-28, 48 h
SK-MEL-2 = test: Growth inhibition of human SK-MEL-2 cells after 48 hrs by sulforhodamine B assay; assay type: functional; details: SK-MEL-2, 48 h
U-251 = test: Growth inhibition of human U251 cells after 48 hrs by sulforhodamine B assay; assay type: functional; details: U-251, 48 h
[6] = Growth inhibition of human COLO205 cells after 48 hrs by sulforhodamine B assay; assay type: functional; details: COLO 205, 48 h; how it was run: as §1
[7] = Growth inhibition of human Hs 578T cells after 48 hrs by sulforhodamine B assay; assay type: functional; how it was run: as §1
SN12C = test: Growth inhibition of human SN12C cells after 48 hrs by sulforhodamine B assay; assay type: functional
MDA-MB-231 = test: Growth inhibition of human MDA-MB-231 cells after 48 hrs by sulforhodamine B assay; assay type: functional; details: MDA-MB-231, 48 h; how it was run: as §1
SK-MEL-5 = test: Growth inhibition of human SK-MEL-5 cells after 48 hrs by sulforhodamine B assay; assay type: functional; details: SK-MEL-5, 48 h
PC-3 = test: Growth inhibition of human PC3 cells after 48 hrs by sulforhodamine B assay; assay type: functional; details: PC-3, 48 h
786-0 = test: Growth inhibition of human 786-0 cells after 48 hrs by sulforhodamine B assay; assay type: functional; details: 786-0, 48 h; how it was run: as §1
UACC-62 = test: Growth inhibition of human UACC62 cells after 48 hrs by sulforhodamine B assay; assay type: functional; details: UACC-62, 48 h
M14 = test: Growth inhibition of human M14 cells after 48 hrs by sulforhodamine B assay; assay type: functional; details: M14, 48 h; how it was run: as §1
SW-620 = test: Growth inhibition of human SW620 cells after 48 hrs by sulforhodamine B assay; assay type: functional; details: SW-620, 48 h
MCF7 = test: Growth inhibition of human MCF7 cells after 48 hrs by sulforhodamine B assay; assay type: functional; details: MCF7, 48 h; how it was run: as §1
MT4 = test: Antiproliferative activity against human MT4 cells after 96 hrs by MTT assay; assay type: functional, cell-based; details: MT4, 96 h
How it was run: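 Exponentially growing MT-4 cells (CD4+ human T-cells carrying integrated HTLV-1 genome), seeded at 1×10^5 cells/mL in RPMI-1640 with 10% FCS and antibiotics. Serial dilutions of compound (DMSO stock 100 mM, diluted in medium), 37 °C, 5% CO₂, 96 h. Viability read by MTT. 50% inhibition versus untreated controls by linear regression. Mean ± SD of three independent determinations.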

[8] = Growth inhibition of human HOP92 cells after 48 hrs by sulforhodamine B assay; assay type: functional; details: HOP-92, 48 h; how it was run: as §1
MDA-MB-435 = test: Growth inhibition of human MDA-MB-435 cells after 48 hrs by sulforhodamine B assay; assay type: functional; details: MDA-MB-435, 48 h; how it was run: as §1
HL-60(TB) = test: Growth inhibition of human HL-60(TB) cells after 48 hrs by sulforhodamine B assay; assay type: functional; details: HL-60, 48 h
How it was run: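 NCI 60-cell-line screen, HL-60(TB) included. Compound given at five 10-fold dilutions from 10^-4 to 10^-8 M. Cells exposed for the last 48 h of a 72 h incubation. Growth or viability estimated by sulforhodamine B protein assay. GI50 is the concentration giving 50% growth inhibition. Values outside the tested range are reported as greater or less than the highest or lowest concentration.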

T47D = test: Growth inhibition of human T47D cells after 48 hrs by sulforhodamine B assay; assay type: functional
NCI-H226 = test: Growth inhibition of human NCI-H226 cells after 48 hrs by sulforhodamine B assay; assay type: functional; details: NCI-H226, 48 h; how it was run: as §1
HT-29 = test: Growth inhibition of human HT-29 cells after 48 hrs by sulforhodamine B assay; assay type: functional; details: HT-29, 48 h; how it was run: as §1
K562 = test: Growth inhibition of human K562 cells after 48 hrs by sulforhodamine B assay; assay type: functional; details: K562, 48 h; how it was run: as §1
OVCAR-3 = test: Growth inhibition of human OVCAR3 cells after 48 hrs by sulforhodamine B assay; assay type: functional; details: OVCAR-3, 48 h; how it was run: as §1
MDA-MB-468 = test: Growth inhibition of human MDA-MB-468 cells after 48 hrs by sulforhodamine B assay; assay type: functional; details: MDA-MB-468, 48 h; how it was run: as §1
HCT-15 = test: Growth inhibition of human HCT15 cells after 48 hrs by sulforhodamine B assay; assay type: functional; details: HCT-15, 48 h; how it was run: as §1
KM12 = test: Growth inhibition of human KM12 cells after 48 hrs by sulforhodamine B assay; assay type: functional; details: KM12, 48 h; how it was run: as §1
SNB-75 = test: Growth inhibition of human SNB75 cells after 48 hrs by sulforhodamine B assay; assay type: functional; details: SNB-75, 48 h
[9] = Growth inhibition of human RPMI8226 cells after 48 hrs by sulforhodamine B assay; assay type: functional; details: RPMI-8226, 48 h
NCI-H460 = test: Growth inhibition of human NCI-H460 cells after 48 hrs by sulforhodamine B assay; assay type: functional; details: NCI-H460, 48 h; how it was run: as §1
NCI-H23 = test: Growth inhibition of human NCI-H23 cells after 48 hrs by sulforhodamine B assay; assay type: functional; details: NCI-H23, 48 h; how it was run: as §1
SNB-19 = test: Growth inhibition of human SNB19 cells after 48 hrs by sulforhodamine B assay; assay type: functional; details: SNB-19, 48 h

## COc1ccc(-c2[nH]c3ccc(OC)cc3c2C=C(C#N)C#N)cc1
IGROV-1
  GI50: 5800 nM
SR
  GI50: 152 nM
SK-OV-3
  GI50: 892 nM
CAKI-1
  GI50: 392 nM
A549
  GI50: 3800 nM
[1]
  GI50: 5500 nM
[2]
  GI50: 774 nM
DU-145
  GI50: 917 nM
SF-268
  GI50: 1700 nM
NCI-H322M
  GI50: 380 nM
[3]
  GI50: 403 nM
[4]
  GI50: 369 nM
HOP-62
  GI50: 3300 nM
[5]
  GI50: 306 nM
A498
  GI50: 75 nM
HCT-116
  GI50: 487 nM
SK-MEL-28
  GI50: 1700 nM
SK-MEL-2
  GI50: 5900 nM
U-251
  GI50: 635 nM
[6]
  GI50: 291 nM
[7]
  GI50: 513 nM
SN12C
  GI50: 15900 nM
MDA-MB-231
  GI50: 1300 nM
SK-MEL-5
  GI50: 324 nM
PC-3
  GI50: 342 nM
786-0
  GI50: 14300 nM
UACC-62
  GI50: 357 nM
M14
  GI50: 308 nM
SW-620
  GI50: 579 nM
MCF7
  GI50: 385 nM
MT4
  EC50: 300 nM
[8]
  GI50: 23000 nM
MDA-MB-435
  GI50: 122 nM
HL-60(TB)
  GI50: 363 nM
T47D
  GI50: 2600 nM
NCI-H226
  GI50: 1500 nM
HT-29
  GI50: 407 nM
K562
  GI50: 345 nM
OVCAR-3
  GI50: 424 nM
MDA-MB-468
  GI50: 503 nM
HCT-15
  GI50: 778 nM
KM12
  GI50: 590 nM
SNB-75
  GI50: 593 nM
[9]
  GI50: 5100 nM
NCI-H460
  GI50: 472 nM
NCI-H23
  GI50: 2000 nM
SNB-19
  GI50: 13700 nM
